The text below walks through data of ChEMBL document CHEMBL3244024, “Synthesis and antiallergic activity of some mono- and disubstituted xanthone-2-carboxylic acids” (1978).

The test system of one experiment is Rattus norvegicus. As to the kind of experiment: Antiallergic activity in iv dosed Sprague-Dawley rat assessed as inhibition of egg albumin-induced passive cutaneous anaphylaxis after 15 to 25 mins relative to disodium cromoglycate.
Take `CC(C)[S+]([O-])c1ccc2oc3ccc(C(=O)O)cc3c(=O)c2c1` (stereo not given): the RPCA relative potency is 4.

Consider `CS(=O)(=O)c1ccc2oc3ccc(C(=O)O)cc3c(=O)c2c1`, for which the RPCA relative potency was 7.

For the molecule `CCCCOc1cc([S+](C)[O-])cc2c(=O)c3cc(C(=O)O)ccc3oc12` (stereo not given), the RPCA relative potency amounted to 260.

Regarding `CC(=O)c1ccc2oc3ccc(C(=O)O)cc3c(=O)c2c1`, the RPCA relative potency was 6.

For the molecule `CCC(=O)c1ccc2oc3ccc(C(=O)O)cc3c(=O)c2c1`, the RPCA relative potency was 2.

Consider `CC(C)C(=O)c1ccc2oc3ccc(C(=O)O)cc3c(=O)c2c1`, for which the RPCA relative potency was found to be 3.

As for `O=C(O)c1ccc2oc3ccc(C(=O)C4CC4)cc3c(=O)c2c1`, the RPCA relative potency was 3.

For `O=C(O)c1ccc2oc3ccc(C(=O)C4CCCC4)cc3c(=O)c2c1`, the RPCA relative potency stood at 2.

For the molecule `CSc1ccc2oc3ccc(C(=O)O)cc3c(=O)c2c1`, the RPCA relative potency was determined as 5.

For the molecule `CC(C)Sc1ccc2oc3ccc(C(=O)O)cc3c(=O)c2c1`, the RPCA relative potency was determined as 2.

Regarding `COc1cc(OC)c2oc3ccc(C(=O)O)cc3c(=O)c2c1`, the RPCA relative potency amounted to 6.

For `COc1cc2oc3ccc(C(=O)O)cc3c(=O)c2cc1OC`, the RPCA relative potency stood at 2.

As to `COc1cc(OC)c2c(=O)c3cc(C(=O)O)ccc3oc2c1`, the RPCA relative potency is 0.1.

With `Cc1cc(C)c2oc3ccc(C(=O)O)cc3c(=O)c2c1`, the RPCA relative potency was 1.

Take `Cc1cc2oc3ccc(C(=O)O)cc3c(=O)c2cc1C`: the RPCA relative potency turned out to be 0.2.

`Cc1ccc2oc3ccc(C(=O)O)cc3c(=O)c2c1C`: the RPCA relative potency came out at 0.2.

`CCOc1cc([S+](C)[O-])cc2c(=O)c3cc(C(=O)O)ccc3oc12` (stereo not given): the RPCA relative potency amounted to 80.

Consider `CCCOc1cc([S+](C)[O-])cc2c(=O)c3cc(C(=O)O)ccc3oc12` (stereo not given), for which the RPCA relative potency was found to be 50.

As for `CC(C)Oc1cc([S+](C)[O-])cc2c(=O)c3cc(C(=O)O)ccc3oc12` (stereo not given), the RPCA relative potency stood at 190.

With `CCCCCOc1cc([S+](C)[O-])cc2c(=O)c3cc(C(=O)O)ccc3oc12` (stereo not given), the RPCA relative potency turned out to be 90.

Turning to `CC(C)CCOc1cc([S+](C)[O-])cc2c(=O)c3cc(C(=O)O)ccc3oc12` (stereo not given), the RPCA relative potency was 100.

In the case of `C[S+]([O-])c1cc(OC2CCCC2)c2oc3ccc(C(=O)O)cc3c(=O)c2c1` (stereo not given), the RPCA relative potency is 100.

`CCCCCCCCOc1cc([S+](C)[O-])cc2c(=O)c3cc(C(=O)O)ccc3oc12` (stereo not given): the RPCA relative potency was 35.

For the molecule `C[S+]([O-])c1ccc2oc3ccc(C(=O)O)cc3c(=O)c2c1` (stereo not given) [TIXANOX], the RPCA relative potency was 25.

The subject of the next experiment is Rattus norvegicus. As to the kind of experiment: Antiallergic activity in iv dosed Sprague-Dawley rat assessed as inhibition of egg albumin-induced passive cutaneous anaphylaxis after 15 to 25 mins relative to disodium cromoglycate. In kind it is functional. Put shortly: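 Reaginic antiserum from rats immunized with 1.25 mg egg albumin sc plus H. pertussis vaccine ip, bled 11 days later. Recipient rats sensitized intradermally with two antiserum dilutions in 0.1 mL saline. Challenged 24 h later iv with 1.0 mL buffered saline (pH 7.2) holding 1.0 mg albumin, 0.5% Evans blue and test compound. Usually three doses (fivefold increments), ≥5 rats per group.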
With `CCCCOc1cc([S+](C)[O-])cc2c(=O)c3cc(C(=O)O)ccc3oc12` (stereo not given), the “fold change (FC)” value amounted to 260.
